# STAT1 activator: increases IFN-gamma driven STAT1 reporter signal | NIH 3T3 STAT1-luciferase reporter, luminescence; 100% = IFN-gamma alone, no compound | activation (% of control), % at 5.5 µM | hit rate 2.6% among 200,000 | AID 932;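 active means activation above the screen-wide mean activation plus 3 SD, cut at about 130% in these data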;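 further: raw ratio to IFN-gamma control signal so 100% means no change and 0% no light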
# FLuc inhib CS: Photinus pyralis luciferase inhibition counter-screen; ATPLite firefly luciferase biochemical luminescence, 10 min; inhibition, % at 10 µM; hit rate 1.5% among 200,000;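 active means inhibition above about 50% when tested at 10 µM, limit read from the data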
# Target sequence (P08659 whole entry, looked up): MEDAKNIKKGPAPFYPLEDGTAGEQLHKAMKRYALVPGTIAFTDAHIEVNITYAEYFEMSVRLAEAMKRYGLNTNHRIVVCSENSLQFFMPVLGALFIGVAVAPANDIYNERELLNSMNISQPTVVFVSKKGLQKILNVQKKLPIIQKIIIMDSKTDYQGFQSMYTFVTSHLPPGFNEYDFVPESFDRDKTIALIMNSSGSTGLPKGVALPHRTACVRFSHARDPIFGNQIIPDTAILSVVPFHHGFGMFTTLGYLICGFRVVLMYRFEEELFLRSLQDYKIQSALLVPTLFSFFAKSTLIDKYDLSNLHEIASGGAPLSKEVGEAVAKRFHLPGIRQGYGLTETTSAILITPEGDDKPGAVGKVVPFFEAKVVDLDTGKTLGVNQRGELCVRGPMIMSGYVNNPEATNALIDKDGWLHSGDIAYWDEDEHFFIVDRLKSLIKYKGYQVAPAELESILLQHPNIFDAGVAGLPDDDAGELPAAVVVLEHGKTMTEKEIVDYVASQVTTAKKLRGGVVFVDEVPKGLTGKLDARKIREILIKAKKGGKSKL
# FLuc stim CS: firefly luciferase counter-screen for stimulation assays; P08659; ATPlite luciferase biochemical, luminescence, 10 min; 0 = ATP-free wells, 1 = DMSO control; activation factor at 10 µM; 200,000 tested, under 10 active; AID 1027;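 active means luciferase activation factor, scaled between plate controls, of at least 2 with compound at 10 µM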
#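 Assay system – cell-free luciferase reagent · Medium – PBS-based ATP solution · Dosing – test compounds dosed from 2 mM stocks in 100% DMSO · Timing – 10 min, room temperature · Technique – light output (luminescence) · Measure – luminescence gain marking luciferase activators · Controls – No-ATP low control, compound-free enzyme-plus-ATP high control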
# NF-kB neuron act: compounds increasing NF-kB expression in human neuronal cells | NF-kB reporter expression; hits give high values | fold change at 12.5 µM | hit rate 1.6% among 190,000 | AID 1239; in the data active means fold change above about 3.3
# Rad51 HR inh: Rad51 (human) homologous recombination inhibition; hRad51 DNA strand exchange, fluorescence dequenching; hit rate 0.085% among 200,000; Q06609; inhibition, % at 10 µM;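 active means inhibition above 40% at the single screening dose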;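 further: 0% = DMSO control wells and 100% = blanks with heterologous ssDNA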
#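 material = hRad51 filaments on single-stranded DNA | reagent = Donor/quencher-labelled 47-bp dsDNA substrate | compound = 10 µM final, single point | schedule = strand-exchange reaction 15 min at room temperature | measured by = fluorescein emission 520 nm, excitation 485 nm | read-out basis = % inhibition versus plate control and blank means | benchmarks = plate controls and plate blanks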
# APP 5'UTR act: activates APP 5'UTR luciferase reporter; SH-SY5Y APP 5'UTR luciferase reporter, luminescence; zero percent = DMSO vehicle wells; activation, % at 2 µM; hit rate 1% among 190,000;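 active means activation above a set limit, based on mean plus 3 SD of controls, cut at about 140% in these data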
# Starred values were filed as active, the others as inactive; i = inactive; · = no result given. Compounds with a hit are over-represented: about 3.9% of the library has one in this group of screens.
SMILES,STAT1 activator,FLuc inhib CS,FLuc stim CS,NF-kB neuron act,Rad51 HR inh,APP 5'UTR act
CC(=O)Cc1nsc(NC(=O)c2ccc(-c3ccccc3Cl)o2)n1,99,26,0.7,1.7,0,12
N#C/C(=C\c1ccc(Sc2ccccc2)o1)c1nc2ccccc2[nH]1,107,22,0.8,1.7,-17,139*
O=C1c2ccccc2C(=O)N1CCCN1CCN(CCCN2C(=O)c3ccccc3C2=O)CC1,99,·,·,·,·,0
COc1ccc(C2=NC(c3ccccc3)CO2)cc1 (centres undefined),143*,27,0.7,1.4,10,40
Cc1nn(C(CC(=O)O)C(=O)O)c(C)c1Br (centres undefined),97,-1,1,1,7,-4
Cn1nccc1NS(=O)(=O)c1ccc(C(C)(C)C)cc1,·,·,·,·,-1,·
CN1CCN(CC(=O)Nc2ccccc2[N+](=O)[O-])CC1,105,-3,1,5.5*,-10,10
CCSc1nnc(NC(=O)c2ccc3ccccc3n2)s1,142*,25,0.7,3,2,103
CC(C)(C)NC(=O)C(c1cccs1)N(C(=O)c1csnn1)c1ccccc1F (centres undefined),100,-4,1,1,-163,3
CC(NC(=O)c1ccccc1)C(=O)N/N=C/c1cccc([N+](=O)[O-])c1 (centres undefined),90,8,0.9,1.4,-8,-25
c1ccc(-c2nc(-c3ccco3)cs2)nc1,130*,12,0.9,0.71,-5,29
O=C(Nc1ccc(-c2nc3ccccc3o2)cc1)c1ccc2c(c1)OCO2,109,-4,1,1.1,87*,3
COc1ccc(N2CCN(CC(=O)NC(=O)NC(C)(C)C)CC2)cc1,99,-5,1.1,1,8,-10
N/C(=N\O)C1COc2ccccc2O1 (centres undefined),101,-5,1.1,1.2,3,-10
COc1ccc(-c2nnc(N(C)C(=O)C3CCOC3)s2)cc1 (centres undefined),108,·,·,2.4,3,157*
COC(=O)c1ccc(/C=C/c2ccc3cccc(OC(C)=O)c3n2)cc1,101,43,0.6,3.7*,-6,120
Cc1nn(-c2nc3ccccc3[nH]2)c(N)c1-c1ccc(Cl)cc1,114,6,0.9,1.9,-4,106
COc1ccc2[nH]cc(CCn3ccc(=O)c(C)c3C)c2c1,101,-3,1,1,·,-15
O=C1NC2(C=Cc3c(ccc4ccccc34)O2)Oc2ccccc21 (centres undefined),141*,-4,1,1.5,0,3
CCN(CC)CCn1c(=N)n(CC(=O)c2ccc(Br)s2)c2ccccc21,·,·,·,·,1,·
Cc1csc(NC(=O)c2ccc3c(=O)n4c(nc3c2)CCCCC4)n1,121,34,0.7,1.9,0,148*
O=C1NC(c2ccccn2)Nc2sc3c(c21)CCC3 (centres undefined),117,4,1,5*,-9,37
COCn1c(-c2ccc(OC)c(OC)c2)nc2ccccc21,132*,38,0.6,1.8,-3,73
COc1cccc(CC2(CO)CCCN(Cc3sc(N4CCCC4)nc3Cl)C2)c1 (centres undefined),101,-4,1,0.75,-12,8
CC(=O)Nc1ccc(C)c(NS(=O)(=O)c2cccc(C(F)(F)F)c2)c1,·,·,·,·,17,·
SMILES,STAT1 activator,FLuc inhib CS,FLuc stim CS,NF-kB neuron act,Rad51 HR inh,APP 5'UTR act
CCCCc1nc2sc3c(=O)[nH]cnc3c2c2c1CCCC2,·,·,·,·,16,·
Cc1csc(NC(=O)CSc2nnc(-c3ccccc3)o2)n1,126,-5,1.1,3.1,7,136*
CC(C)NC(=O)c1cc2c(s1)CCCC2,96,5,1,1.1,-6,-1
CN(C)c1ccc(/C=N/NC(=O)c2ccnn2C)cc1,122,46,0.5,4.4*,2,46
O=C(Nc1ccc(NC(=O)C2CCCCC2)nc1)c1cccs1,132*,0,1,1.9,1,49
CC(C)(C)CC(=O)Nc1cccc(-c2cn3cccnc3n2)c1,121,61*,0.4,2.2,-4,54
CCCCCCCSc1nnc(N)s1,·,·,·,·,5,·
CC(=O)Nc1cccc(-c2nnc(-c3ccccc3)o2)c1,130*,12,0.9,2.2,-6,82
O=C(O)C(=O)/C(=C\c1cccc(Cl)c1)c1ccc2ccccc2n1,137*,-1,1,1.3,-21,46
S=C(NCCc1ccccc1)NC1CCCCCC1,137*,5,0.9,3.2,-4,78
O=C(Nc1ccccc1N1CCOCC1)c1cc2c(s1)CCCCC2,110,65*,0.3,0.97,6,42
Cc1ccc(C(=O)NNC(=O)c2ccco2)cc1,107,57*,0.4,1.3,14,24
CCN(C(=O)c1ccco1)c1nnc(-c2ccc(OC)cc2)s1,104,85*,0.1,3.6*,-3,3
COc1cccc(NC(=O)C(=S)NC2CCCCC2)c1,130*,50,0.5,7*,11,156*
O=C(CCN1C(=O)c2ccccc2C1=O)Nc1ccc(-c2cn3ccsc3n2)cc1,114,26,0.7,1.6,6,11
O=[N+]([O-])c1ccccc1NC(=S)N/N=C/c1ccc(O)c(O)c1,148*,7,0.9,·,·,150*
CCOc1cc(/C=C2/NC(=O)N(Cc3ccccc3F)C2=O)ccc1O,104,-5,1.1,5.9*,28,-25
Cc1csc(SCC(=O)c2cc(C)n(Cc3cccs3)c2C)n1,75,89*,0.1,0.73,5,120
Cc1ccc(-c2noc(-c3cc4ccccc4oc3=O)n2)cc1,100,1,1,1.4,-8,-3
O=C(Nc1ccc(Br)cn1)c1ccc2nccnc2c1,149*,·,·,·,-2,21
CC(=O)Nc1ccc2ccccc2c1,99,-4,1,1.7,-4,-5
COc1ccc(NC(=O)Nc2ccccc2C(N)=O)cc1,114,84*,0.2,1.1,1,-10
CC1CCC2(CC1)NC(=O)N(CC(=O)NC(=O)Nc1ccc3c(c1)OCCO3)C2=O (centres undefined),·,·,·,·,-15,·
O=C(NCC1CCCO1)c1ccc(CSCc2cccc(F)c2)o1 (centres undefined),99,-3,1,1.1,0,-5
COc1ccc(C(=O)Nc2cc(OC)c(Cl)cc2Cl)cc1,117,10,0.9,1.5,-9,9
SMILES,STAT1 activator,FLuc inhib CS,FLuc stim CS,NF-kB neuron act,Rad51 HR inh,APP 5'UTR act
O=C(O)c1ccccc1-c1cn2cc(Cl)ccc2n1,109,62*,0.4,1.7,9,23
Cc1ccc(-n2ncc3ccccc3c2=O)cc1Cl,148*,32,0.7,4.9*,11,97
CCN(CC)Cc1cc(CC(C(N)=O)C(N)=O)ccc1OC,99,-4,1,1,0,4
Nc1nnc(SCc2ccc(Cl)cc2)s1,112,5,0.9,1.7,0,12
O=C(CSc1nnc(CNC(=O)c2c(F)cccc2Cl)o1)Nc1ccc2c(c1)OCCO2,104,8,0.9,1,1,18
CC(=O)Nc1cc(C(=O)OCC(=O)c2ccc(C)cc2)ccc1C,143*,46,0.5,3.9*,14,17

# Compound activity deposited in PubChem BioAssay by several laboratories.
